Reference: PMC2761715 (Molecular cancer therapeutics, 2009)

What was measured:
Assay type in all cases: cell-based
8226 cells = assay: Cell death analysis, annexin V, FACS; conditions: addition of 3-MA, supplemental data S5
H929 cells [1] = assay: Mitochondrial membrane potential; conditions: H929, NAC 10 mM 30 min, then HYD1 50 µg/ml 4 hrs; Figure 5C
Summary of the method: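 H929 cells (4 × 10^5 cells/ml) pretreated 30 min with 10 mM NAC, then test compound 50 µg/ml for a further 4 h. Cells stained 15 min with 15 nM DiOC6, PBS-washed and resuspended, then loss of Δψm measured by flow cytometry; n=9.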

LC3 = assay: LC3-I to LC3-II conversion, western blot
Summary of the method: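 H929 or 8226 cells exposed 4 h to test peptide or scrambled peptide (50 µg/ml H929; 100 µg/ml 8226) or 100 uM tunicamycin; NAC arm: H929 at 4 × 10^5 cells/ml, 10 mM NAC 30 min then 50 µg/ml for 4 h. Lysed on ice in NP-40/Tris pH 7.6 buffer with protease/phosphatase inhibitors; 10 µg protein, 8% SDS-PAGE, PVDF blot for LC3-I/II.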

H929 cells [2] = assay: Reactive oxygen species; conditions: NAC 10 mM; supplementary data S7
H929 cells [3] = assay: Neutral comet assay; conditions: H929, 6 hours, 50 ug/ml HYD1 or HYDS or 50 ng/ml TRAIL, n=150; Figure 3D
Summary of the method: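 Neutral comet assay on H929 cells given 50 µg/ml test peptide, scrambled peptide, or 50 ng/ml TRAIL (positive control) for 6 h. 5,000 cells pelleted, taken up in PBS agar, layered onto frosted slides and run under neutral conditions. Comet moments measured from 50 images per treatment by CCD camera; n=150.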

Cn1cnc(N)c2ncnc1-2 [3-MA, 3-Methyladenine]
sensitization to HYD1 induced cell death (8226 cells): sensitized 8226 cells to HYD1 induced cell death

CC(=O)N[C@@H](CS)C(=O)O [NAC, N-acetyl-L-cysteine]
reversal of HYD1-induced loss in Δψm by NAC (H929 cells [1]): not reversed by pretreatment with NAC
reversal of HYD1-induced increase in LC3-II by NAC (LC3; H929, NAC 10 mM 30 min, then HYD1 50 µg/ml 4 hrs, Figure 5D): completely reversed
inhibition of ROS production by NAC (H929 cells [2]): effective in inhibiting the production of ROS

TRAIL
comet moments (double stranded DNA breaks) (H929 cells [3]): significant increase in comet moments

Tunicamycin
conversion of LC3-I to LC3-II (LC3; 4 hour treatment, 50 µg/ml HYD1 for H929, 100 ug/ml for 8226, 100 uM tunicamycin): increased conversion of LC3-I to LC3-II
